The list is not random: actives were taken first. Their share in the collection is about 3.7%.
MC4R ag barr: MC4R agonists recruiting beta-arrestin, primary screen, cell-based, luminescence, agonist arm of biased-ligand search. Melanocortin receptor 4 (Homo sapiens), P32245. U2OS MC4R beta-arrestin complementation; percent of melanotan II response, DMSO zero. activation, % at 8.9 µM. 360,000 tested, 0.98% active. AID 540308, 2011;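 active = activation above a per-plate cutoff, the mean activation of sample wells on that plate plus 3 SD, cut at about 8% in these data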
Target sequence (P32245 whole entry, looked up): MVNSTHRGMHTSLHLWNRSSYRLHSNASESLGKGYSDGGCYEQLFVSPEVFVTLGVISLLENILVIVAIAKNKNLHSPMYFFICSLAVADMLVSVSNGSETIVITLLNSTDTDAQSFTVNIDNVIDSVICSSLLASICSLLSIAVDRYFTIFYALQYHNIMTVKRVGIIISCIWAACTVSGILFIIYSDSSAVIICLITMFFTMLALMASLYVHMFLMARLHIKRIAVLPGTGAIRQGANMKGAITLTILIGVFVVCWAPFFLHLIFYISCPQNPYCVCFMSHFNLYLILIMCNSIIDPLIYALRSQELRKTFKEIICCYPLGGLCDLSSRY
Myeloid diff 2: induction of myeloid progenitor differentiation, primary screen, cell-based, flow cytometry, MLPCN library; 360,000 tested, 1% active; AID 624256, 2012; calls only at 10 µM; ER-HoxA9 myeloid progenitors, lysozyme-GFP differentiation;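 active = normalized GFP-positive differentiation at or above the plate's own cutoff, the solvent-only control mean plus 3 SD; inconclusive = no clear call, values can overlap the other calls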;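 also: cells exposed to compound for four days before flow analysis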
Granule exo inh: LAMP-1 surface exposure blockers, TALL-104 cells – cell-based, flow cytometry, MLPCN library, primary screen; TALL-104 LAMP-1 surface exposure; cells stimulated with thapsigargin and PMA; inhibition, % at 10 µM; 360,000 tested, 0.66% active; AID 651702, 2012;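 active = inhibition above about 55%, limit read from the data; inconclusive = no clear call, values can overlap the other calls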
MC4R antagonist: MC4R antagonists of cAMP signaling, primary screen, cell-based, TR-FRET, antagonist arm of biased-ligand search | Melanocortin receptor 4 (Homo sapiens), P32245 | AID 540295, 2011 | 360,000 tested, 0.48% active | inhibition, % at 6.5 µM | MC4R-expressing cells, MTII-stimulated cAMP, LANCE TR-FRET;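 active = inhibition above its plate's cutoff, the mean of tested wells on that plate plus 3 SD, cut at about 29% in these data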
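Test system: U2OS cells stably expressing human melanocortin 4 receptor (MC4R); also added: Melanotan II challenge; compound: 6.5 µM single dose; timing: 30-min compound preincubation, 1-h Melanotan II challenge, 1-h detection, room temperature; signal: Eu-cAMP/anti-cAMP TR-FRET, emission 671 nm; repeats: one well per compound, no replicates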
EBI2 block: EBI2 receptor antagonists, beta-arrestin recruitment, primary screen, cell-based, luminescence, 7a,25-OHC stimulation, uHTS. G-protein coupled receptor 183 (Homo sapiens), P32249. 7a,25-OHC stimulated. inhibition, % at 5 µM. 360,000 tested, 0.81% active. AID 651636, 2012; in the data active = inhibition above about 38%;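 also: enzyme fragment complementation signal reports receptor beta-arrestin coupling in cells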
cAMP nonselect: nonselective cAMP signaling inhibitors, parental cells, counter-screen for MC4R biased antagonist project, cell-based, TR-FRET, U2OS, forskolin, triplicate | 1,600 tested, 26% active | inhibition, % at 6.5 µM | shares compounds with MC4R antagonist | AID 602193, 2012 | LANCE TR-FRET;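 active = mean inhibition over triplicates above the low-control well mean plus 3 SD, set per campaign, cut at about 13% in these data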;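 also: signal is single emission at 671 nm which falls as cellular cAMP rises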
MC4R antag conf: MC4R cAMP antagonists, retest, confirmation, cell-based, TR-FRET; MC4R-expressing cells, MTII-stimulated cAMP; 1,600 tested, 27% active; AID 602195, 2012; inhibition, % at 6.5 µM; shares compounds with MC4R antagonist; in the data active = inhibition above about 29%
Numbers stand for hits.

Screening COc1ccccc1CNC(=O)CCNS(=O)(=O)c1cc(Br)cnc1N returned MC4R ag barr inactive, Myeloid diff 2 inactive, Granule exo inh inactive, MC4R antagonist inactive and EBI2 block inactive.
Screening O=C(CN1C(=O)COc2ccccc21)Nc1ccc(N2CCOCC2)cc1 returned MC4R ag barr inactive, Myeloid diff 2 inactive, Granule exo inh inactive, MC4R antagonist inactive and EBI2 block inactive.
`N#Cc1ccc(-c2cccc3nccn23)cc1` gave MC4R ag barr inactive, Myeloid diff 2 inactive, Granule exo inh inactive, MC4R antagonist inactive and EBI2 block inactive.
Screening O=C(/C=C/c1ccccc1)c1ccc2c3c(cccc13)CC2 returned MC4R ag barr inactive, Myeloid diff 2 inactive, Granule exo inh inactive, MC4R antagonist inactive and EBI2 block inactive.
`Cc1cc(C)c(NC(=O)c2cccc(NC(=O)c3ccco3)c2)c(C)c1` gave MC4R ag barr inactive, Myeloid diff 2 inactive, Granule exo inh inactive, MC4R antagonist 30, EBI2 block inactive, cAMP nonselect inactive and MC4R antag conf inactive.
For Cc1ccccc1-c1n[nH]nc1C1=CC(=O)CC(C)(C)C1 the results were MC4R ag barr inactive, Myeloid diff 2 inactive, Granule exo inh inactive, MC4R antagonist inactive and EBI2 block inactive.
CCOC(=O)C1(C)CCCN(C(=O)c2ccccc2OC(F)(F)F)C1 (centres undefined) was read as MC4R ag barr inactive, Myeloid diff 2 inactive, Granule exo inh inactive, MC4R antagonist inactive and EBI2 block inactive.
`CCN(c1ccc(OCC(=O)OCC(=O)c2c(N)n(C)c(=O)n(C)c2=O)cc1)S(=O)(=O)c1ccccc1` gave MC4R ag barr inactive, Myeloid diff 2 inactive, Granule exo inh inactive, MC4R antagonist 42, EBI2 block inactive, cAMP nonselect inactive and MC4R antag conf inactive.
For O=S(=O)(c1cccs1)N1CCN(c2ccc(Cl)cc2)CC1 the results were MC4R ag barr inactive, Myeloid diff 2 inactive, Granule exo inh inactive, MC4R antagonist inactive and EBI2 block inactive.
Screening O=C(c1ccco1)N1CCN(c2ncnc3scc(-c4ccc(Cl)cc4)c23)CC1 returned MC4R ag barr inactive, Myeloid diff 2 inactive, Granule exo inh inactive, MC4R antagonist 31, EBI2 block inactive, cAMP nonselect inactive and MC4R antag conf inactive.
`CCn1c(C)nc2cc(C(=O)N/N=C(\C)c3ccc(OC)cc3O)ccc21` gave MC4R ag barr inactive, Myeloid diff 2 inactive, Granule exo inh inactive, MC4R antagonist 34, EBI2 block inactive, cAMP nonselect inactive and MC4R antag conf inactive.
Screening Cc1ccnc(NC(=O)C(C)N2C(=O)c3ccccc3S2(=O)=O)c1 (centres undefined) returned MC4R ag barr inactive, Myeloid diff 2 inactive, Granule exo inh inactive, MC4R antagonist inactive and EBI2 block inactive.
`COc1ccc(CC(=O)N(Cc2ccccc2)c2cccc(C)c2)cc1OC` gave MC4R ag barr inactive, Myeloid diff 2 inactive, Granule exo inh inactive, MC4R antagonist inactive and EBI2 block inactive.
For O=C1C=CC(=O)N1CCCCCCCCCCN1C(=O)C=CC1=O the results were MC4R ag barr inactive, Myeloid diff 2 inactive, Granule exo inh inactive, MC4R antagonist 78.0, EBI2 block inactive, cAMP nonselect 20.5 and MC4R antag conf 49.2.
Screening CCOc1cccc(C2/C(=C(/O)c3ccc4c(c3)CC(C)O4)C(=O)C(=O)N2CCN2CCOCC2)c1 (centres undefined) returned MC4R ag barr inactive, Myeloid diff 2 inactive, Granule exo inh inactive, MC4R antagonist 38.1, EBI2 block inactive, cAMP nonselect inactive and MC4R antag conf inactive.
Screening CC1C(=O)NN=C1C(=O)N/N=C/c1cccs1 (centres undefined) returned MC4R ag barr inactive, Myeloid diff 2 inactive, Granule exo inh inactive, MC4R antagonist inactive and EBI2 block inactive.
For Cc1ccc(C(=O)C(C)OC(=O)c2cc3cc([N+](=O)[O-])ccc3oc2=O)cc1 (centres undefined) the results were MC4R ag barr inactive, Myeloid diff 2 inactive, Granule exo inh inactive, MC4R antagonist 33, EBI2 block inactive, cAMP nonselect inactive and MC4R antag conf inactive.
For COc1cccc(CN2CCN(CC#Cc3ccccc3)CC2CCO)c1 (centres undefined) the results were MC4R ag barr inactive, Myeloid diff 2 inactive, Granule exo inh inactive, MC4R antagonist inactive and EBI2 block inactive.
For COc1ccccc1C(=O)Nc1ccc(NC(=O)C2CCCCC2)nc1 the results were MC4R ag barr inactive, Myeloid diff 2 inactive, Granule exo inh inactive, MC4R antagonist 31.3, EBI2 block inactive, cAMP nonselect inactive and MC4R antag conf inactive.
Screening Cc1[nH]nc(S(=O)CC(=O)O)c1[N+](=O)[O-] (centres undefined) returned MC4R ag barr inactive, Myeloid diff 2 inactive, Granule exo inh inactive, MC4R antagonist 31, EBI2 block inactive, cAMP nonselect inactive and MC4R antag conf inactive.
CCOc1ccccc1NC(=O)c1cc(C(=O)c2cc(OC)ccc2O)coc1=N was read as MC4R ag barr inactive, Myeloid diff 2 inactive, Granule exo inh inactive, MC4R antagonist 32.7, EBI2 block inactive, cAMP nonselect inactive and MC4R antag conf inactive.
COc1ccc(N2CCN(C(=O)NCc3ccc(OC)c(Cl)c3)CC2)cc1 was read as MC4R ag barr inactive, Myeloid diff 2 inactive, Granule exo inh inactive, MC4R antagonist 31.3, EBI2 block inactive, cAMP nonselect inactive and MC4R antag conf inactive.
O=C(CN1C(=O)C2CC=CCC2C1=O)N1CCN(c2ccc([N+](=O)[O-])cc2)CC1 (centres undefined) was read as MC4R ag barr inactive, Myeloid diff 2 inactive, Granule exo inh inactive, MC4R antagonist 30.6, EBI2 block inactive, cAMP nonselect inactive and MC4R antag conf inactive.
OCCNc1nc(Nc2ccccc2)nc2ccccc12 was read as MC4R ag barr inactive, Myeloid diff 2 inactive, Granule exo inh inactive, MC4R antagonist inactive and EBI2 block inactive.
`Cc1ccc(NC(=O)CN(C)C(=O)Cn2ncc(Cl)c(Cl)c2=O)cc1` gave MC4R ag barr inactive, Myeloid diff 2 inconclusive, Granule exo inh inactive, MC4R antagonist 30, EBI2 block inactive, cAMP nonselect 26 and MC4R antag conf inactive.

Bioassay records from PubChem BioAssay.
